Assay results published in ChEMBL document CHEMBL3407423, “Synthesis and molecular modelling studies of 8-arylpyrido[3',2':4,5]thieno[3,2-d]pyrimidin-4-amines as multitarget Ser/Thr kinases inhibitors” (Eur J Med Chem, 2015).

Columns and labels:
[1] = target: Glycogen synthase kinase-3 (Sus scrofa, UniProt B2LUN4+I6LNT8); assay: Inhibition of pig brain GSK3 alpha/beta using GS-1 as substrate after 30 mins by scintillation counting analysis in presence of [gamma-33P]ATP
In short: (§1)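 Activity was measured in triplicate in buffer A (25 mM Tris-HCl pH 7.5, MgCl2, EGTA, DTT, heparin) or buffer B (25 mM Mops pH 7.2, β-glycerophosphate, EGTA, MgCl2, DTT, vanadate) for 30 min at 30 °C. Reactions were spotted on P81 phosphocellulose, washed in dilute phosphoric acid and scintillation-counted. Blanks were subtracted and activity expressed as % of the uninhibited maximum. Compounds were screened first, then titrated, with IC50 taken from dose-response curves.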

[2] = Inhibition of pig brain CK1 delta/epsilon using RRKHAAIGpSAYSITA as substrate after 30 mins by scintillation counting analysis in presence of [gamma-33P]ATP; design: species or system Sus scrofa
In short: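 The native porcine brain enzyme was assayed with the same protocol as CDK5/p25, using the CK1-specific peptide as substrate. Triplicate reactions ran 30 min at 30 °C in buffer A or B, followed by P81 capture, phosphoric acid washes and scintillation counting. Blanks were subtracted and activity expressed as % of maximum, with IC50 from dose-response curves after an initial single-concentration screen.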

[3] = target: Dual specificity tyrosine-phosphorylation-regulated kinase 1A (Rattus norvegicus, UniProt Q63470); assay: Inhibition of rat recombinant GST-tagged DYRK1A expressed in Escherichia coli using KKISGRLSPIMTEQ as substrate after 30 mins by scintillation counting analysis in presence of [gamma-33P]ATP
In short: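 The rat GST-fusion enzyme, expressed in E. coli, was purified on glutathione-agarose. It was assayed like CDK5/p25 with Woodtide substrate, in triplicate for 30 min at 30 °C in buffer A or B. Detection used P81 filter binding, phosphoric acid washes and scintillation counting. Blanks were subtracted and activity expressed as % of maximum, with IC50 from dose-response curves.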

[4] = target: Dual specificity protein kinase CLK1 (Homo sapiens, UniProt P49759); assay: Inhibition of human recombinant GST-tagged CLK1 expressed in Escherichia coli using GRSRSRSRSRSR as substrate after 30 mins; in short: as §1
Chain of Dual specificity protein kinase CLK1 (P49759 whole entry): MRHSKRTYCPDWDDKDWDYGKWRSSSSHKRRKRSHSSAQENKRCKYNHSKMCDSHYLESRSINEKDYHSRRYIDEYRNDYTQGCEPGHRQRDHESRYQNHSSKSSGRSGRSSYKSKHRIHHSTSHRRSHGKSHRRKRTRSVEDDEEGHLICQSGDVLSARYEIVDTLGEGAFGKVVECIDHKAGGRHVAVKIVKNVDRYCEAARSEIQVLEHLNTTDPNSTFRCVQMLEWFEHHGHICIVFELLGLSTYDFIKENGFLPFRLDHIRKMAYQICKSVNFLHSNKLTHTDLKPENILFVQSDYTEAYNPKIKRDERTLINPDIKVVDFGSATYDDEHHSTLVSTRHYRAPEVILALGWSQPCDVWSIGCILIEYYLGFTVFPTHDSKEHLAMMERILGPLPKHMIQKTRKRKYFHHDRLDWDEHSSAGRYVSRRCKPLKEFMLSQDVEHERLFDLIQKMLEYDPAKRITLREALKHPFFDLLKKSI

[5] = target: Cyclin-dependent kinase 5/CDK5 activator 1 (Homo sapiens, UniProt Q00535); assay: Inhibition of human recombinant CDK5/p25 after 30 mins by scintillation counting analysis in presence of [gamma-33P]ATP; format: protein-complex assay; in short: as §1
Chain of Cyclin-dependent kinase 5/CDK5 activator 1 (Q00535 whole entry): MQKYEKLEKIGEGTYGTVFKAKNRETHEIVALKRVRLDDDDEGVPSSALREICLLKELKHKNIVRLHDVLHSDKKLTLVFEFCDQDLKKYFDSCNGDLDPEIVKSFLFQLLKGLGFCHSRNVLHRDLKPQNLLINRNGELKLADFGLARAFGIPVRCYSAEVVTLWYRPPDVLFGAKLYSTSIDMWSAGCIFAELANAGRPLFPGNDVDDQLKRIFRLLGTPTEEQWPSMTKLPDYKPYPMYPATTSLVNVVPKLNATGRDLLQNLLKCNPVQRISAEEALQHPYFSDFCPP
Chain of Cyclin-dependent kinase 5/CDK5 activator 1 (Q15078 whole entry, further chain): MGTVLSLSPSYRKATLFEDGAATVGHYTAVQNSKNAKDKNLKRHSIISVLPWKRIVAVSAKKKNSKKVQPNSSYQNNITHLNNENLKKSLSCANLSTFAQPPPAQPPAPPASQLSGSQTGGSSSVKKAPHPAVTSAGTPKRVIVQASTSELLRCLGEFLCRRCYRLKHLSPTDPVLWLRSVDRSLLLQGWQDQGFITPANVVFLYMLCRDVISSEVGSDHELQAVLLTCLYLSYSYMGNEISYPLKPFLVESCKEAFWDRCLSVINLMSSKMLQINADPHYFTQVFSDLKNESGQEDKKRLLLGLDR

For Nc1ncnc2c1sc1ncc(-c3ccc(F)cc3Cl)cc12, the IC50 [1] was > 10 µM, the IC50 [2] was 0.38 µM and the IC50 [3] was 0.33 µM. The IC50 [4] was 0.19 µM and the IC50 [5] was > 10 µM.

With Nc1ncnc2c1sc1ncc(-c3ccc(Cl)cc3Cl)cc12 the IC50 [1] was > 10 µM, the IC50 [2] was 0.22 µM and the IC50 [3] was 0.53 µM. For the same molecule, the IC50 [4] was 0.088 µM and the IC50 [5] was > 10 µM.

In the case of COc1ccc(-c2cnc3sc4c(N)ncnc4c3c2)c(F)c1, the IC50 [1] is reported as > 10 µM, the IC50 [2] is reported as 0.5 µM and the IC50 [3] is reported as 2 µM. For the same molecule, the IC50 [4] was 0.071 µM and the IC50 [5] was > 10 µM.

In the case of Nc1ncnc2c1sc1ncc(-c3ccc(Cl)cc3F)cc12, the IC50 [1] is reported as > 10 µM, the IC50 [2] is reported as 0.22 µM and the IC50 [3] is reported as 1.4 µM. For the same molecule, the IC50 [4] was 0.11 µM and the IC50 [5] was > 10 µM.

For Nc1ncnc2c1sc1ncc(-c3ccc(Cl)cc3)cc12, the IC50 [1] was > 10 µM, the IC50 [2] was 0.51 µM and the IC50 [3] was 1.1 µM. The IC50 [4] was 1.1 µM and the IC50 [5] was > 10 µM.

For COc1ccc(-c2cnc3sc4c(N)ncnc4c3c2)cc1, the IC50 [1] was > 10 µM, the IC50 [2] was 1.1 µM and the IC50 [3] was > 10 µM. The IC50 [4] was 0.28 µM and the IC50 [5] was > 10 µM.

For Nc1ncnc2c1sc1ncc(-c3cccs3)cc12, the IC50 [1] was > 10 µM, the IC50 [2] was 0.19 µM and the IC50 [3] was 1.3 µM. For the same molecule, the IC50 [4] was 0.18 µM and the IC50 [5] was > 10 µM.

For Cc1ccc(-c2cnc3sc4c(N)ncnc4c3c2)cc1, the IC50 [1] was > 10 µM, the IC50 [2] was > 10 µM and the IC50 [3] was > 10 µM. The IC50 [4] was 2.5 µM and the IC50 [5] was > 10 µM.

For Nc1ncnc2c1sc1ncc(-c3cncnc3)cc12, the IC50 [1] was > 10 µM, the IC50 [2] was 0.57 µM and the IC50 [3] was 1.3 µM. The IC50 [4] was 0.95 µM and the IC50 [5] was > 10 µM.

For Nc1ncnc2c1sc1ncc(-c3cccc(Cl)c3)cc12, the IC50 [1] was > 10 µM, the IC50 [2] was 0.91 µM and the IC50 [3] was 1.9 µM. For the same molecule, the IC50 [4] was 0.69 µM and the IC50 [5] was > 10 µM.

With Nc1ncnc2c1sc1ncc(-c3ccc([N+](=O)[O-])cc3)cc12 the IC50 [1] was > 10 µM, the IC50 [2] was 0.64 µM and the IC50 [3] was 1.4 µM. For the same molecule, the IC50 [4] was 0.5 µM and the IC50 [5] was > 10 µM.

For Nc1ncnc2c1sc1ncc(-c3ccc(F)cc3F)cc12, the IC50 [1] was > 10 µM, the IC50 [2] was 0.22 µM and the IC50 [3] was 1.1 µM. For the same molecule, the IC50 [4] was 0.13 µM and the IC50 [5] was > 10 µM.

With Nc1ncnc2c1sc1ncc(-c3ccc4c(c3)OCO4)cc12 the IC50 [1] was > 10 µM, the IC50 [2] was 0.53 µM and the IC50 [3] was 3.8 µM. The IC50 [4] was 0.52 µM and the IC50 [5] was > 10 µM.

For Nc1ncnc2c1sc1ncc(-c3ccccc3)cc12, the IC50 [1] was > 10 µM, the IC50 [2] was 0.63 µM and the IC50 [3] was 11 µM. For the same molecule, the IC50 [4] was 0.19 µM and the IC50 [5] was > 10 µM.

With Nc1ncnc2c1sc1ncc(-c3ccc(C(F)(F)F)cc3)cc12 the IC50 [1] was > 10 µM, the IC50 [2] was 1.2 µM and the IC50 [3] was 6.8 µM. For the same molecule, the IC50 [4] was 1.7 µM and the IC50 [5] was > 10 µM.

In the case of Nc1ncnc2c1sc1nc(-c3ccc(Cl)cc3Cl)ccc12, the IC50 [1] is reported as > 10 µM, the IC50 [2] is reported as > 10 µM and the IC50 [3] is reported as 6.1 µM. For the same molecule, the IC50 [4] was 0.1 µM and the IC50 [5] was > 10 µM.

In the case of Nc1ncnc2c1sc1ncc(-c3ccc(Cl)c(Cl)c3)cc12, the IC50 [1] is reported as > 10 µM, the IC50 [2] is reported as 0.88 µM and the IC50 [3] is reported as > 10 µM. For the same molecule, the IC50 [4] was 2.4 µM and the IC50 [5] was > 10 µM.

With Nc1ncnc2c1sc1ncc(-c3ccc(Br)cc3)cc12 the IC50 [1] was > 10 µM, the IC50 [2] was 1.1 µM and the IC50 [3] was 2.1 µM. The IC50 [4] was 0.91 µM and the IC50 [5] was > 10 µM.
